The subject of experiment [1] is 5637. As to the kind of experiment: Growth inhibition against human 5637 cell lines. Type of experiment: functional, cell-based. In outline:
(§1)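 Cells were grown in RPMI-1640 with 2 g/L NaHCO3 and 10% FCS at 37 °C in 5% CO2, seeded at 1000 cells/well, and dosed 24 h later at five geometric dilutions for 96 h of continuous exposure. Cells were then glutaraldehyde-fixed and stained with crystal violet, with OD read at 570 nm. IC50 was taken from the dose–response data.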

The subject of a further experiment is DAN-G. As to the kind of experiment: Growth inhibition against human DAN-G cell lines. Type of experiment: functional, cell-based. The procedure, abridged:
as §1

The next experiment has as its system KYSE-70 cell line. As to the kind of experiment: Growth inhibition against human KYSE-70 cell lines. Type of experiment: functional, cell-based. In outline: as §1
In the next experiment the test system is MCF7. As to the kind of experiment: Growth inhibition against human MCF-7 cell lines. Type of experiment: functional, cell-based. The procedure, abridged: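 MCF-7 was cultured in RPMI-1640 with 2 g/L NaHCO3, 10% FCS, 1 mM pyruvate, MEM salts and amino acids. Plating was 1000 cells/well, then after 24 h, 96 h of continuous exposure at five geometric dilutions. Crystal violet staining of glutaraldehyde-fixed cells was read at 570 nm, and IC50 was derived from the dose–response data.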

Experiment [2] deals with LCLC-103H cell line. Description: Growth inhibition against human LCLC-103H cell lines. Type of experiment: functional, cell-based. The procedure, abridged: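 LCLC-103H cells were grown in RPMI-1640 with 2 g/L NaHCO3 and 10% FCS (5% CO2, 37 °C) and plated at 250 cells/well. After 24 h, five geometric dilutions were applied continuously for 96 h. Fixation was with glutaraldehyde, followed by crystal violet staining and OD at 570 nm. IC50 came from the dose–response curves.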

The next experiment relates to RT-112. As to the kind of experiment: Growth inhibition against human RT-112 cell lines. Type of experiment: functional, cell-based. The procedure, abridged:
as §1

The test system of the next experiment is RT-4. As to the kind of experiment: Growth inhibition against human RT-4 cell lines. Type of experiment: functional, cell-based. The procedure, abridged:
as §1

The subject of experiment [3] is SISO. As to the kind of experiment: Growth inhibition against human SISO cell lines. Type of experiment: functional, cell-based. In outline: as §1
The test system of another experiment is TERT-RPE1. Description: Compound was tested for growth inhibition against human h-TERTRPE1 cell lines. Type of experiment: functional, cell-based. The procedure, abridged:
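The noncancerous hTERT-immortalized epithelial line h-TERT-RPE1 was grown in DMEM/F-12 with 2 g/L NaHCO3 and 10% FCS (37 °C, 5% CO2) and seeded at 1000 cells/well. Substance was added 24 h later at five geometric dilutions for 96 h continuously. The read-out was crystal violet staining after glutaraldehyde fixation, OD 570 nm, with IC50 from dose–response.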

A further experiment concerns YAPC. As to the kind of experiment: Compound was tested for growth inhibition against human YAPC cell lines. Type of experiment: functional, cell-based. In outline:
as §1

The next experiment concerns KYSE-520 cell line. Description: Growth inhibition against human KYSE-520 cell lines. Type of experiment: functional, cell-based. In outline:
as §1

A further experiment relates to KYSE-510 (human). As to the kind of experiment: Growth inhibition against human KYSE-510 cell lines.
In a further experiment the test system is KYSE-510. Description: Cytotoxic activity against human KYSE-510 cell line at 20 uM expressed as percent growth value. Type of experiment: functional. The procedure, abridged:
(§2)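 Cells in RPMI-1640 with 10% FCS were seeded (1000 cells/well; KYSE-510 500, LCLC-103H 250), then exposed 24 h later for 96 h. Read-out was crystal violet staining of glutaraldehyde-fixed cells at OD 570 nm. Growth (%) = (OD treated − OD at drug addition)/(OD control − OD at drug addition) × 100.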

For experiment [4], the system named is LCLC-103H cell line. Description: Cytotoxic activity against human LCLC-103H cell line at 20 uM expressed as percent growth value. Type of experiment: functional. The procedure, abridged:
as §2

Experiment [5] relates to SISO. Description: Cytotoxic activity against human SISO cell line at 20 uM. Type of experiment: functional. The procedure, abridged: as §2
Experiment [6] relates to 5637. As to the kind of experiment: Cytotoxic activity against human 5637 cell line at 20 uM expressed as percent growth value. Type of experiment: functional. In outline: as §2

On to CISPLATIN, for which the IC50 (in general, the concentration at which inhibition is half-maximal) stood at 310 nM in the experiment on 5637 [1]; 1390 nM in the experiment with DAN-G (dan-g); 1490 nM in the experiment with KYSE-70 cell line (kyse-70); 740 nM with MCF7 (mcf7); 1630 nM in the experiment with LCLC-103H cell line [2] (lclc-103h); 2140 nM in the experiment with RT-112 (rt-112). Moreover, the IC50 with RT-4 (rt-4) worked out at 3700 nM; in the experiment with SISO [3] (siso) it was 200 nM; in the experiment on TERT-RPE1 (tert-rpe1), 3040 nM; in the experiment with YAPC (yapc), 6030 nM; in the experiment on KYSE-520 cell line (kyse-520), 5070 nM; with KYSE-510 (human) (kyse-510), 880 nM.
With `N#C/C(=C\c1ccc([N+](=O)[O-])o1)c1n[nH]c(-c2ccccc2)n1`, the IC50 came out at 1220 nM in the experiment with 5637 [1] (Homo sapiens); 1520 nM in the experiment with DAN-G (Homo sapiens, DAN-G); 1170 nM in the experiment with KYSE-70 cell line (Homo sapiens, KYSE-70); 1620 nM in the experiment on MCF7 (Homo sapiens, MCF7); 700 nM in the experiment with LCLC-103H cell line [2] (Homo sapiens, LCLC-103H); 1510 nM in the experiment on RT-112 (Homo sapiens, RT-112). For the same compound, the IC50 was found to be 1850 nM in the experiment with RT-4 (Homo sapiens, RT-4); 1200 nM with SISO [3] (Homo sapiens, SISO); 1160 nM in the experiment on TERT-RPE1 (Homo sapiens, RPE-1); 1400 nM with YAPC (Homo sapiens, YAPC); 1620 nM in the experiment with KYSE-520 cell line (Homo sapiens, KYSE-520); 1350 nM in the experiment on KYSE-510 (human) (Homo sapiens, KYSE-510). Further, the figures for the Activity in the experiment with KYSE-510, in the experiment with LCLC-103H cell line [4] and with SISO [5] were -20.9, -8.4 and -7.9, respectively.
Consider `N#C/C(=C\c1csc([N+](=O)[O-])c1)c1nc2ccccc2[nH]1`, for which the Activity was 80 in the experiment on 5637 [6], 8.6 in the experiment with LCLC-103H cell line [4] and 82.3 with SISO [5]. For the same compound, the IC50 is above 20000 nM with 5637 [1] (Homo sapiens); above 20000 nM with DAN-G (Homo sapiens, DAN-G); 1420 nM in the experiment with LCLC-103H cell line [2] (Homo sapiens, LCLC-103H); above 20000 nM in the experiment on RT-4 (Homo sapiens, RT-4); above 20000 nM in the experiment on SISO [3] (Homo sapiens, SISO); above 5000 nM in the experiment with TERT-RPE1 (Homo sapiens, RPE-1).
With `N#C/C(=C\c1ccc([N+](=O)[O-])o1)c1n[nH]c(Cc2ccccc2)n1`, the IC50 in the experiment with 5637 [1] (Homo sapiens) is 400 nM; in the experiment with DAN-G (Homo sapiens, DAN-G), 490 nM; with KYSE-70 cell line (Homo sapiens, KYSE-70), 400 nM; in the experiment on MCF7 (Homo sapiens, MCF7), 610 nM; in the experiment on LCLC-103H cell line [2] (Homo sapiens, LCLC-103H) it was 290 nM; in the experiment with RT-112 (Homo sapiens, RT-112) it was 750 nM. For the same compound, the IC50 in the experiment on RT-4 (Homo sapiens, RT-4) worked out at 1370 nM; in the experiment with SISO [3] (Homo sapiens, SISO), 370 nM; with TERT-RPE1 (Homo sapiens, RPE-1), 420 nM; in the experiment on YAPC (Homo sapiens, YAPC), 450 nM; in the experiment on KYSE-520 cell line (Homo sapiens, KYSE-520) it was 750 nM; with KYSE-510 (human) (Homo sapiens, KYSE-510) it was 620 nM. Further, the Activity with KYSE-510 is given as -20.7; in the experiment with LCLC-103H cell line [4] it was -7.3; in the experiment on SISO [5], -8.1.
With `N#C/C(=C\c1cccc([N+](=O)[O-])c1)c1n[nH]c(-c2ccccc2)n1`, the Activity in the experiment on KYSE-510 turned out to be 108; in the experiment with LCLC-103H cell line [4] it was 56.4; with SISO [5], 85.5.
With `CN(C)c1ccc(/C=C(\C#N)c2n[nH]c(Cc3ccccc3)n2)cc1`, the IC50 amounted to 1380 nM in the experiment on 5637 [1] (Homo sapiens); 4110 nM with DAN-G (Homo sapiens, DAN-G); 2530 nM with KYSE-70 cell line (Homo sapiens, KYSE-70); 1490 nM in the experiment with MCF7 (Homo sapiens, MCF7); 1650 nM in the experiment with LCLC-103H cell line [2] (Homo sapiens, LCLC-103H); 3690 nM in the experiment with RT-112 (Homo sapiens, RT-112). For the same compound, the half-inhibitory concentration (IC50) is 2500 nM with RT-4 (Homo sapiens, RT-4); 3240 nM in the experiment with SISO [3] (Homo sapiens, SISO); 3480 nM with YAPC (Homo sapiens, YAPC); 6260 nM in the experiment on KYSE-520 cell line (Homo sapiens, KYSE-520); 3360 nM in the experiment on KYSE-510 (human) (Homo sapiens, KYSE-510). Besides, the results for the Activity in the experiment with KYSE-510, in the experiment with LCLC-103H cell line [4] and with SISO [5] were -1.01, -1.8 and 1.2, respectively.
Take `Cc1ccc(/C=C(\C#N)c2nc3ccccc3[nH]2)s1`: the Activity in the experiment on 5637 [6] is 47.8; in the experiment with LCLC-103H cell line [4], 5.9; in the experiment with SISO [5] it was 64.5. Moreover, the IC50 in the experiment on 5637 [1] (Homo sapiens) is 20000 nM; in the experiment with DAN-G (Homo sapiens, DAN-G), above 20000 nM; in the experiment on LCLC-103H cell line [2] (Homo sapiens, LCLC-103H), 2110 nM; in the experiment with RT-4 (Homo sapiens, RT-4), above 20000 nM; in the experiment on SISO [3] (Homo sapiens, SISO), above 20000 nM.

(Values after ChEMBL document CHEMBL1148342, “Synthesis, X-ray crystal structures, stabilities, and in vitro cytotoxic activities of new heteroarylacrylonitriles” (J Med Chem, 2004).)
